Test results published in ChEMBL document CHEMBL4425135, “Novel C-Ring-Hydroxy-Substituted Controlled Deactivation Cannabinergic Analogues” (J Med Chem, 2016).

Tests used:
[1] = target: T1, Cannabinoid receptor 1 (Rattus norvegicus, UniProt P20272); experiment: Displacement of [3H]CP55940 from CB1 receptor in rat brain membranes by scintillation counting method; format: cell membranes
Summary of the method: (§1)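 Competition binding against [3H]CP-55,940 using rat brain membranes (CB1) or membranes of HEK293 cells expressing mouse or human CB2. IC50 from nonlinear regression, converted to Ki. Each experiment run in triplicate; Ki is the mean of three independent experiments.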

[2] = target: Cannabinoid receptor 2 (Mus musculus, UniProt P47936); experiment: Displacement of [3H]CP55940 from mouse CB2 receptor expressed in HEK293 cell membranes by scintillation counting method; summary of the method: as §1
Sequence of Cannabinoid receptor 2 (Mus musculus, UniProt P47936) (P47936 whole entry): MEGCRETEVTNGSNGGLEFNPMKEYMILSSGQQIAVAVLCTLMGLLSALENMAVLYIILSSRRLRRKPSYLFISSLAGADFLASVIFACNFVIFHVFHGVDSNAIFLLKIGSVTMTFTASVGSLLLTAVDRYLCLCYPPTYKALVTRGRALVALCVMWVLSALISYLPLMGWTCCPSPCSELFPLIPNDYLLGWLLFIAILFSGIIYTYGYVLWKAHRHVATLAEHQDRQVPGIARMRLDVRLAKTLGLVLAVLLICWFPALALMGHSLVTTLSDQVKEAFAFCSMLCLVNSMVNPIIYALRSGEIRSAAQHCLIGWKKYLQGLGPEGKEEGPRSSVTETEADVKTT

[3] = system: Rattus norvegicus; experiment: Hypothermic activity in sc dosed Sprague-Dawley rat assessed as decrease in rectal body temperature measured over 6 hrs; format: functional
Summary of the method: (§2)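 Female Sprague-Dawley rats, 250–350 g, n = 6/group, retested with ≥5 days between sessions. Dosed sc (1.0 mL/kg) in 20% ethanol/20% alkamuls/60% saline diluted with saline. Rectal thermistor at 6 cm depth. Two baselines 15 min apart, then readings every 30 min for 3 h and hourly to 6 h. Change taken from mean baseline.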

[4] = target: Cannabinoid receptor 1 (Rattus norvegicus) (UniProt P20272); experiment: Agonist activity at rat CB1 receptor expressed in HEK293 cells assessed as decrease in forskolin-stimulated cAMP levels at 500 nM after 30 mins relative to CP-55940; format: functional, cell-based
Sequence of Cannabinoid receptor 1 (Rattus norvegicus) (P20272 whole entry): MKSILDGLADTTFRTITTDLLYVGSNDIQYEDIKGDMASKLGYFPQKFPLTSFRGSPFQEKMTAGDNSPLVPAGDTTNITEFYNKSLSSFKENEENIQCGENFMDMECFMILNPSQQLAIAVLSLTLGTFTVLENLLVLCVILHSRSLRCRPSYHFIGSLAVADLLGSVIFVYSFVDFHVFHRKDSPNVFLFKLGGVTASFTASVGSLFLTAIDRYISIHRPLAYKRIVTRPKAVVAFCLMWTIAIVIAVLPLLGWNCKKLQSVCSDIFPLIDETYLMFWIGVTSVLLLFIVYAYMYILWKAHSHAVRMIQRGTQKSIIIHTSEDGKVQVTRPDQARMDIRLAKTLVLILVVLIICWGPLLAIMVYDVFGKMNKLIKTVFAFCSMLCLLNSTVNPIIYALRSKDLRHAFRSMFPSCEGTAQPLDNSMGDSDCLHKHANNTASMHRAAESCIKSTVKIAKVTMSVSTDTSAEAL

[5] = target: T1, Cannabinoid receptor 1; experiment: Agonist activity at rat CB1 receptor expressed in HEK293 cells assessed as decrease in forskolin-stimulated cAMP levels after 30 mins; format: functional, cell-based
Summary of the method: (§3)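 Stably transfected HEK293 cells harvested with Versene, washed in HBSS, resuspended in stimulation buffer. Cells exposed to graded compound concentrations in buffer containing forskolin (2 μM final), 30 min at room temperature. cAMP read by TR-FRET (Eu-cAMP tracer plus ULight anti-cAMP antibody, 60 min room temperature). EC50 from nonlinear regression.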

[6] = system: Rattus norvegicus; experiment: Hypothermic activity in Sprague-Dawley rat assessed as time required for decrease in rectal body temperature at 0.1 to 3 mg/kg, sc; format: functional; summary of the method: as §2
[7] = Half life in rat plasma assessed as esterase-mediated compound hydrolysis at 200 uM by HPLC method; format: ADME, cell-free
Summary of the method: (§4)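 Compound diluted to 200 μM in mouse or rat plasma and shaken at 37 °C, 100 rpm. Samples taken at timed points, diluted 1:4 in acetonitrile and centrifuged. Supernatant analysed by reversed-phase C18 HPLC, acetonitrile/acidified water gradient, UV detection. 4-Nitrophenyl butyrate run as control in each experiment. Half-life from exponential decay fit.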

[8] = Half life in mouse plasma assessed as esterase-mediated compound hydrolysis at 200 uM by HPLC method; format: ADME, cell-free; summary of the method: as §4
[9] = target: T2, Cannabinoid receptor 2 (Homo sapiens, UniProt P34972); experiment: Agonist activity at human CB2 receptor expressed in HEK293 cells assessed as decrease in forskolin-stimulated cAMP levels after 30 mins; format: functional, cell-based; summary of the method: as §3
T2 sequence (P34972 whole entry): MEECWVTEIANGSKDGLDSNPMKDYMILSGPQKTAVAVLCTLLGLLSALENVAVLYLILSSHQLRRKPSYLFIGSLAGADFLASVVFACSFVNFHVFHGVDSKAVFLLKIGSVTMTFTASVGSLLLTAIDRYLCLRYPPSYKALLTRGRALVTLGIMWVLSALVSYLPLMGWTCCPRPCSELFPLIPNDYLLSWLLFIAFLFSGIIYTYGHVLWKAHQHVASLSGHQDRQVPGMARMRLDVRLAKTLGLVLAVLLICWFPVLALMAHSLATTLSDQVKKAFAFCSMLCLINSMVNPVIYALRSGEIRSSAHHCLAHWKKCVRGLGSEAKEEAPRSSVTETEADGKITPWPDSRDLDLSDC

[10] = target: T2, Cannabinoid receptor 2; experiment: Agonist activity at human CB2 receptor expressed in HEK293 cells assessed as decrease in forskolin-stimulated cAMP levels at 500 nM after 30 mins relative to CP-55940; format: functional, cell-based
[11] = system: Rattus norvegicus; experiment: Hypothermic activity in Sprague-Dawley rat assessed as decrease in rectal body temperature at 3 mg/kg, sc measured over 6 hrs; format: functional; summary of the method: as §2
[12] = target: T2, Cannabinoid receptor 2; experiment: Displacement of [3H]CP55940 from human CB2 receptor expressed in HEK293 cell membranes by scintillation counting method; summary of the method: as §1

T1 sequence (P20272 whole entry): as the sequence (P20272 whole entry) above

Q: What does the source list for `CC1(C)Oc2cc(CC(=O)O)cc(O)c2[C@@H]2C[C@@H](O)CC[C@H]21`?
A: Ki [1]: > 10 µM; Ki [2]: > 10 µM

Q: With `CC(C)(C(=O)O)c1cc(O)c2c(c1)OC(C)(C)[C@@H]1CC[C@H](O)C[C@@H]21` as the compound, how does the Ki [1] read?
A: > 10 µM

Q: And the Ki [2]?
A: > 10 µM

Q: Which results are given for `CCCCOC(=O)C(C)(C)c1cc(O)c2c(c1)OC(C)(C)[C@@H]1CC[C@@H](O)C[C@@H]21`?
A: Activity [3]: Dose-dependent effect; ED50 [3]: 0.74 mg/kg; Emax [4]: 85%; EC50 [5]: 0.0086 µM; Time [6]: 1 to 3 h; t1/2 [7]: 10.2 min; t1/2 [8]: 2.7 min; EC50 [9]: 0.009 µM; Emax [10]: 85%; T [11]: 4.7 - 7.2 °C

Q: Which Ki [1] does the source give for `CC(C)(C(=O)O)c1cc(O)c2c(c1)OC(C)(C)[C@@H]1CC[C@@H](CO)C[C@@H]21` here?
A: > 10 µM

Q: What about the Ki [2] of the same compound?
A: > 10 µM

Q: Which Ki [1] does the source give for `CC(C)(C(=O)O)c1cc(O)c2c(c1)OC(C)(C)[C@@H]1CC[C@@H](O)C[C@@H]21` here?
A: > 10 µM

Q: What about the Ki [2] of the same compound?
A: > 10 µM

Q: With `CCCCOC(=O)Cc1cc(O)c2c(c1)OC(C)(C)[C@@H]1CC[C@H](O)C[C@@H]21` as the compound, how does the Ki [12] read?
A: 0.733 µM

Q: And the Ki [1]?
A: 0.75 µM

Q: What about the Ki [2] of the same compound?
A: 0.654 µM
